For 97 molecules, activation results are on record in PubChem BioAssay AID504383 (The Scripps Research Institute Molecular Screening Center, 2011).

SMILES strings stand for the structures. The whole screen tested about 2,500 compounds, of which about 1,200 (48%) were called active. So high a share suggests a set chosen from earlier hits. The list shows a part of the results. Values without a mark were called inactive.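 The calls were made as follows: active = mean activation above the low control average plus 3 SD, as set in the primary screen (cut at about 12% in these data); inactive = the rest.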

The target in the test is Troponin I, cardiac muscle (Homo sapiens) + Troponin T, cardiac muscle (Homo sapiens) + Troponin C, slow skeletal and cardiac muscles (Homo sapiens) (UniProt P19429+P45379+P63316). As to the kind of experiment: cardiac RTF calcium sensitivity activators, confirmation, biochemical, IANBD-TnC fluorescence, triplicate (AID 504383).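 Also: 0% = DMSO at 0.472 mM calcium and 100% = DMSO at 2.9 mM calcium.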 To be noted: IANBD-labeled cardiac RTF, Ca2+ sensitivity fluorescence; at 7.2 µM; hits give high values; scaled from EC20 to saturating calcium; tested at EC20 calcium, 0.472 mM. The method in brief: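 Test system: labelled regulated thin filament protein complex. Dosing: single nominal compound dose of 7.2 µM. Benchmarks: EC20 and EC100 calcium wells. Read-out basis: fluorescence gain scaled between EC20 and EC100 calcium controls. Probe or stimulus: submaximal calcium at 0.472 mM (EC20). Technique: fluorescence. Times: 15 min compound exposure, 25 °C.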
In the case of `O=C(NN1C(=O)c2ccccc2NC1c1ccco1)c1ccccc1` (configuration not stated), the activation is 3.92%.

With `COc1ccc(N2CCN(C(=O)c3ccc(OCC4CCCO4)cc3)CC2)cc1` (configuration not stated), the activation is 71% (active).

Turning to `O=C1c2cccc3cc([N+](=O)[O-])cc(c23)C(=O)N1CCN1CCCC1`, the activation was 8.4%.

`N#C/C(=C\c1ccc(N2CCOCC2)o1)C(=O)NCC1CCCO1` (configuration not stated): the activation was -0.28%.

In the case of `CCCn1c(CN2CCN(C(=O)OCC)CC2)nc2cc(NC(=O)CC)ccc21`, the activation is 8.96%.

Take `CC(NC(=O)CN1CCC(C(N)=O)CC1)c1ccccc1` (configuration not stated): the activation is 5.31%.

Regarding `Cc1cc(C(=O)NNC(=S)Nc2ccccc2C)cs1`, the activation was 15.8% (active).

In the case of `CCc1cc(=O)n2c([nH]c3ccccc32)c1C#N`, the activation is 3.83%.

`CC(=O)c1ccc2noc(-c3ccc(C)cc3)c2c1`: the activation is 6.52%.

`Cc1cc(C)n(C2CCCCC2OC(=O)CCc2ccccc2)n1` (configuration not stated): the activation is 35.8% (active).

Regarding `CN1CCc2c(sc3nc(SCC(N)=O)n(-c4ccccc4)c(=O)c23)C1`, the activation was 3.18%.

On to `CCOC(=O)C(C#N)C(c1cccnc1)c1c(C)[nH][nH]c1=O` (configuration not stated), for which the activation was 5.64%.

As to `O=C1NC(=S)S/C1=C/c1ccc(N2CCOCC2)o1`, the activation was 18.5% (active).

Regarding `COc1ccc(N=Nc2nc3cc(Br)c(Br)cc3n2C)c(OC)c1`, the activation was 2020% (active).

For `CCOCCn1c(CN2CCN(CC)CC2)nc2c1c(=O)n(C)c(=O)n2C`, the activation is 66% (active).

Take `CC(C)n1cnc2c(NCc3ccccc3)cc(N[C@H](C)CO)cc21`: the activation was -7.72%.

As to `Cn1cccc1/C=C1/SC(=S)N(CC(=O)O)C1=O`, the activation is 176% (active).

For the molecule `OCCN(CCO)c1nc(N2CCCCC2)c2nc(N(CCO)CCO)nc(N3CCCCC3)c2n1`, the activation was 7.69%.

`COc1ccc(N=Nc2nc3ccc(Br)cc3n2C)cc1`: the activation was 10.6%.

Regarding `CCCCC(=O)Nc1ccc(C(=O)Nc2ccc(OC)cc2[N+](=O)[O-])cc1`, the activation was 13.3% (active).

Regarding `CSCC(O)Cn1[nH]c(=O)c2cc(Cl)c(Cl)cc2c1=O` (configuration not stated), the activation was 8.73%.

As for `CC(=O)Nc1sc(/C(C#N)=C/c2ccc(Cl)c(Cl)c2)nc1-c1ccc(C)cc1`, the activation is -3.28%.

For `CCCCOC(=O)Cn1c2ccc(OC)cc2c2nc3ccccc3nc21`, the activation is 12.9% (active).

For the molecule `NC(=O)NC(=O)COC(=O)c1cccc(NS(=O)(=O)/C=C/c2ccccc2)c1`, the activation was 38.6% (active).

Take `CC(=O)n1c(C=Nc2ccc(Cl)cc2)c(O)c2ccccc21`: the activation is 10.7%.

As for `Cn1nc(C(F)(F)F)c(-c2ccc(Br)cc2)c1NC(=O)c1ccco1`, the activation is 6.3%.

With `C=CCN1C(=O)/C(=C/c2ccc(O)c(OC)c2)S/C1=N/c1nccs1`, the activation is 5.76%.

For the molecule `CC1=Nc2ccccc2/C1=C/c1sc(=S)n(-c2cccc(C(=O)O)c2)c1O`, the activation is 13.1% (active).

Take `Cc1ccc(-c2nc(C)sc2CC(=O)O)cc1`: the activation is 28.5% (active).

Take `Brc1ccc(-c2noc(-c3ccccn3)n2)o1`: the activation is 5.39%.

`COc1ccc(OCCNC(=O)c2ccc(C)cc2)cc1`: the activation is 28.4% (active).

In the case of `CCOC(=O)c1cnc(SC)nc1Oc1cccc(NS(=O)(=O)c2ccc(Cl)cc2)c1`, the activation was 14.8% (active).

Regarding `COc1ccccc1-c1nnc(SCc2nc3ccccc3s2)n1C`, the activation is 29.9% (active).

As for `COc1cc(-c2c(-c3ccc4c(c3)OCO4)noc2C)ccc1F`, the activation is 37.8% (active).

Regarding `COc1ccc(C2NN=C(c3c[nH]c4ccccc34)C2O)cc1` (configuration not stated), the activation was 36.2% (active).

With `Cc1cccc(OCc2nn[nH]n2)c1C`, the activation was 9.03%.

As to `CC1(C)C([N+](=O)[O-])C(c2ccc(F)cc2)NC(c2ccc(F)cc2)C1[N+](=O)[O-]` (configuration not stated), the activation was 1.97%.

Consider `CCOC(=O)c1cc(C#N)c(SCC(=O)c2cc(C#N)c(SC)nc2C)[nH]c1=O`, for which the activation is 15.6% (active).

For the molecule `COc1cc(OC)c(C(=O)NC2CCCCCC2)cc1OC`, the activation is -0.45%.

On to `CC(C)CSC1=NSC2=NC(=O)/C(=C\c3coc4ccccc4c3=O)C(=N)N12`, for which the activation is 45.1% (active).

In the case of `CCN(CC)c1ccc2cc(C(=O)NCc3ccc(F)cc3)c(=N)oc2c1`, the activation is 54.1% (active).

For `CCN1/C(=C/C=C/c2oc3ccc(-c4ccccc4)cc3[n+]2CC)Oc2ccc(-c3ccccc3)cc21`, the activation was 6.07%.

Consider `O=S(=O)(CCN(CCS(=O)(=O)C(F)(F)F)CC1CCCO1)C(F)(F)F` (configuration not stated), for which the activation is 17.5% (active).

With `O=C(O)c1cccc2c1-c1c(cccc1[N+](=O)[O-])C2`, the activation was 1890% (active).

Regarding `Cc1nc2oc(C(=O)c3ccccc3)c(N)c2c2c1COC(C)(C)C2`, the activation is 744% (active).

Turning to `Cc1ccnc2nc(C(=O)OCC(=O)NCCc3ccccc3)nn12`, the activation was 28.6% (active).

With `O=C(c1ccc2c(=O)n3c(nc2c1)CCCCC3)N1CCN(c2cccc(Cl)c2)CC1`, the activation was 0.38%.

On to `O=C(c1ccccn1)N(Cc1cccs1)C1(C(=O)NC2CCCCC2)CCCCC1`, for which the activation is 1.46%.

As to `O=C(O)CCC(=O)Nc1cc(C(F)(F)F)cc(C(F)(F)F)c1`, the activation is 30.5% (active).

For `CCOc1ccccc1C(=O)NN1C(=O)CCC1=O`, the activation was 23.7% (active).

As for `Cc1ccc(NC(=O)CN(C)C(=O)COC(=O)COc2ccc(C#N)cc2)cc1`, the activation was 3.65%.

With `CC1CC1c1ccc(/C=C(\C#N)C(=O)Nc2cccc(Cl)c2Cl)o1` (configuration not stated), the activation was 22.5% (active).

Consider `COc1ccc2nc3ccccc3nc2c1NC(=O)c1ccc(Cl)cc1Cl`, for which the activation was 6.58%.

`CCN(CC)c1ccc2cc(-c3nnc(-c4ccncc4)o3)c(=O)oc2c1`: the activation is 18.1% (active).

Turning to `COC(=O)[C@H](C)NC(=O)c1cc2c(cn1)[nH]c1ccccc12`, the activation was 10.7%.

As for `COC(=O)c1ccccc1-c1c2ccc(=N)cc-2oc2cc(N)ccc12`, the activation is 9.11%.

Take `COc1ccc(COc2cc(-c3cccc(OC)c3)nc3ccc(NC(=O)c4ccc(C)cc4)cc23)cc1`: the activation was 1.71%.

For the molecule `O=C(O)c1ncc(-c2ccccc2)cn1`, the activation was 128% (active).

For `COc1cc(NC(=O)C2CCCCN2)ccc1OCC(C)C` (configuration not stated), the activation is 15.1% (active).

Turning to `CCN(CC)CC(C(=O)N(CC)CC)P(=O)(c1ccccc1)c1ccccc1` (configuration not stated), the activation is 6.63%.

Regarding `Cc1c(C)c2c(OCC(=O)N3CCC(O)CC3)cc3c(c2oc1=O)CCC(C)(C)O3`, the activation was 3.89%.

In the case of `CC(C)CN1CCN(Cc2cccn2-c2ccc(Cl)cn2)CC1CCO` (configuration not stated), the activation is 155% (active).

Turning to `N#Cc1ccc(S(=O)(=O)NC2CCN(Cc3ccccc3)CC2)cc1`, the activation is 9.61%.

For `O=C(O)CCCC(=O)Nc1ccc(C(=O)NCc2cccnc2)cc1`, the activation is 0.95%.

As to `CN1C(=O)/C(=C\c2ccc(N(C)C)cc2)OC1=S`, the activation was 223% (active).

As for `Cc1cc(/C=C2/C(=O)N(C)C(=S)N2C)ccc1N1CCCC1`, the activation is 106% (active).

Take `COC(=O)c1sccc1Oc1ccc(Cl)cc1N1C(=O)CCC1=O`: the activation was 8.17%.

With `CN(Cc1ccccc1)C(=O)c1cccc(N2C(=O)NC3CC2(C)Oc2ccccc23)c1` (configuration not stated), the activation was 54% (active).

Regarding `COc1cc2cc(CN(Cc3cccnc3)C(=O)NCc3ccccc3)c(=O)[nH]c2cc1OC`, the activation is 324% (active).

`COCCCN1C(=O)/C(=C/c2ccc(CNS(=O)(=O)c3ccccc3)o2)C(C(=O)OC)=C1C`: the activation is 8.19%.

`COc1ccc(C(=O)/C=C/c2cn(CC(O)CN3CCN(C)CC3)c3ccccc23)cc1OC` (configuration not stated): the activation is 133% (active).

On to `C/C(=N\Nc1ccc([N+](=O)[O-])cc1[N+](=O)[O-])c1cccnc1`, for which the activation is 17% (active).

For `CCOC(=O)CN1C(=O)S/C(=C/C=C/c2ccc(N(C)C)cc2)C1=O`, the activation was 3.71%.

For the molecule `N#C/C(=C\c1ccc(N2CCOCC2)o1)C(=O)NC1CCCCC1`, the activation is 28.9% (active).

As for `Cc1cc(C)n(-c2ccc(C(=O)O)cc2)n1`, the activation is 16.2% (active).

`O=C(c1cccs1)N1CCN=C1SCc1cccc(F)c1`: the activation was 0.56%.

With `Cc1ccsc1C1C=C(c2cccc(Br)c2)Nc2ncnn21` (configuration not stated), the activation is 1.58%.

`Oc1[nH]c2ccccc2c1N=Nc1ccccc1F`: the activation is 2.72%.

`C=CCOc1ccc(C2OC34CCCCC3C(C#N)(C#N)C2(C#N)C(=N)O4)cc1` (configuration not stated): the activation is 11.3%.

On to `CC(C)c1ccc(C2c3[nH]c4ccccc4c3C[C@H]3C(=O)N(c4ccccc4C(=O)N4CCC(C(=O)O)CC4)C(=O)N23)cc1` (some centres not stated), for which the activation is 12% (active).

Regarding `Cc1[nH]c(=O)c(C#N)c(C)c1Cl`, the activation was 9.65%.

For the molecule `O=C(N/N=C/c1sc(N2CCOCC2)nc1-c1ccccc1)c1cccc(S(=O)(=O)N2CCCC2)c1`, the activation was 3.15%.

With `CN(C)c1ccc(/C=C/c2cc[n+](C)c3ccccc23)cc1`, the activation was 6.25%.

Take `CCCCN1C(=O)/C(=C/C=C2\Oc3ccccc3N2CC)SC1=S`: the activation is 53.5% (active).

Consider `O=C1c2cccc3c(N4CCCCC4)ccc(c23)C(=O)N1c1cccc(O)c1`, for which the activation was 33.3% (active).

On to `CCCNC(=O)c1ccc(N2CCC3(CC2)CC(c2cccc(Br)c2)=NO3)c(NC(=O)c2cccc(C)c2)c1`, for which the activation is 9.93%.

As for `O=C(O)c1ccc(O)c(O)c1`, the activation was 7.5%.

In the case of `O=C(c1ccc(COc2ccccc2Br)o1)N1N=C(C(F)F)CC1(O)C(F)F` (configuration not stated), the activation was 34.5% (active).

Regarding `Cc1cc(/C=C2\SC(=S)N(Cc3ccco3)C2=O)c(C)n1-c1cccnc1`, the activation was 48.4% (active).

As for `S=C1NC2=C(CCC/C2=C\c2ccccc2)C(c2ccccc2)N1` (configuration not stated), the activation was 8.03%.

`O=C(C1=NN[C@@H]2C(=O)N(c3ccccc3C(F)(F)F)C(=O)[C@H]12)c1ccc2ccccc2n1`: the activation was 60.7% (active).

For `Cc1ccc(C(=O)N/C(=C/c2ccc(-c3ccc([N+](=O)[O-])cc3)o2)C(=O)NCCCN(C)C)cc1`, the activation was 5.11%.

As to `COc1ccc(CNS(=O)(=O)c2cc(-c3cc(C)no3)ccc2OC)cc1OC`, the activation is 24.2% (active).

In the case of `O=C(Nc1cccc(Cl)c1)c1cc(S(=O)(=O)NCCc2ccc(Cl)cc2)ccc1F`, the activation is 13.9% (active).

Take `COC(=O)c1cc2c(C)c(C)c3ccccn3c-2c1C(=O)OC`: the activation was 5.27%.

With `COc1ccc(NC(=O)c2cccc(-c3ccc(O)cc3)c2)cn1`, the activation was 2.76%.

Consider `Cc1ccc(Cn2cc(CCC(=O)O)c3ccccc32)cc1`, for which the activation is 16.7% (active).
